target: T1, Cytochrome P450 3A4 (Homo sapiens, UniProt P08684); experiment: Inhibition of CYP3A4 in human liver microsomes assessed as reduction in midazolam 1'-hydroxylation; format: ADME; details: not given
T1 sequence (P08684 whole entry): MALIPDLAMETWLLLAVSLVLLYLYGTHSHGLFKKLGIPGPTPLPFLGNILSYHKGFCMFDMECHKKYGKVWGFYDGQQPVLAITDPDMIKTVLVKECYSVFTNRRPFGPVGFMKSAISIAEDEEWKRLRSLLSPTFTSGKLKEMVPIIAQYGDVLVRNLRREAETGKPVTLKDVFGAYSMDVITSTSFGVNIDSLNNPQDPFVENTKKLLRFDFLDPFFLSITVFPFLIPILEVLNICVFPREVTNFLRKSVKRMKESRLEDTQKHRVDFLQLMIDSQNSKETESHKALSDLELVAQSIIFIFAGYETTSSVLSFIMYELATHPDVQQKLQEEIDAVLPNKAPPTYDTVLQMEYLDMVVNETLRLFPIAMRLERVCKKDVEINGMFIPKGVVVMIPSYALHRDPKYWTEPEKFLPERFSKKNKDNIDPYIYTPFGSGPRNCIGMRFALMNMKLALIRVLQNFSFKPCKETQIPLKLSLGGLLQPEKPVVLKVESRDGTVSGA

| Structure (SMILES) | inhibition (INH) |
| --- | --- |
| CCOC(=O)N1CCN(C(=O)[C@H](CCC(=O)O)NC(=O)c2cc(-c3ccsc3)nc(-c3ccccc3)n2)CC1 | Not Active |
| CCOC(=O)N1CCN(C(=O)[C@H](CCC(=O)O)NC(=O)c2cc(NC(=O)C3CCCCC3)nc(-c3ccccc3)n2)CC1 | Not Active |
| CCOC(=O)N1CCN(C(=O)[C@H](CCC(=O)O)NC(=O)c2cc(NS(=O)(=O)CC)nc(-c3ccccc3)n2)CC1 | Not Active |
| CCOC(=O)N1CCN(C(=O)[C@H](CCC(=O)O)NC(=O)c2cc(-c3cn[nH]c3)nc(-c3ccccc3)n2)CC1 | Not Active |

target: P2Y purinoceptor 12 (Homo sapiens, UniProt Q9H244); experiment: Displacement of [3H]-2-methyl-thio-adenosine 5'-diphosphate from human recombinant P2Y12 expressed in CHO cell membranes by scintillation counting method; details: not given
Method in brief: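 CHO cells expressing recombinant P2Y₁₂ receptors, incubated with tritium-labeled 2-methyl-thio-adenosine 5'-diphosphate plus test compound; IC₅₀ from displacement curves, each point in triplicate; reference compound run with every compound set, and set re-analyzed if its IC₅₀ fell outside pre-set 95% confidence interval.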

P2Y purinoceptor 12, sequence (Q9H244 whole entry): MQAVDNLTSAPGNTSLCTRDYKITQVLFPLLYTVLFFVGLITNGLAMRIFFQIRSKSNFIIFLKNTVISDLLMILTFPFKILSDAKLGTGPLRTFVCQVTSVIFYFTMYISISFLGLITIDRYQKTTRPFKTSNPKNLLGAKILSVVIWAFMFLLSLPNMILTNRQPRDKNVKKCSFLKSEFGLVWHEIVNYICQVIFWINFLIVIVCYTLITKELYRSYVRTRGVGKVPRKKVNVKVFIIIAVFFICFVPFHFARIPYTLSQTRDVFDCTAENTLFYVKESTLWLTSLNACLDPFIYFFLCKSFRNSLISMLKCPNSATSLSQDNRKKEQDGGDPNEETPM

| Structure (SMILES) | IC50 |
| --- | --- |
| CCOC(=O)N1CCN(C(=O)[C@H](CCC(=O)O)NC(=O)c2cc(-c3ccsc3)nc(-c3ccccc3)n2)CC1 | 11 nM |
| CCOC(=O)N1CCN(C(=O)[C@H](CCC(=O)O)NC(=O)c2cc(NC(=O)C3CCCCC3)nc(-c3ccccc3)n2)CC1 | 219 nM |
| CCOC(=O)N1CCN(C(=O)[C@H](CCC(=O)O)NC(=O)c2cc(NS(=O)(=O)CC)nc(-c3ccccc3)n2)CC1 | 142 nM |

target: T1, Cytochrome P450 3A4; experiment: Inhibition of CYP3A4 in human liver microsomes assessed as reduction in testosterone 6beta-hydroxylation; format: ADME; details: not given

| Structure (SMILES) | inhibition (INH) |
| --- | --- |
| CCOC(=O)N1CCN(C(=O)[C@H](CCC(=O)O)NC(=O)c2cc(-c3ccsc3)nc(-c3ccccc3)n2)CC1 | Not Active |
| CCOC(=O)N1CCN(C(=O)[C@H](CCC(=O)O)NC(=O)c2cc(NC(=O)C3CCCCC3)nc(-c3ccccc3)n2)CC1 | Not Active |
| CCOC(=O)N1CCN(C(=O)[C@H](CCC(=O)O)NC(=O)c2cc(NS(=O)(=O)CC)nc(-c3ccccc3)n2)CC1 | Not Active |
| CCOC(=O)N1CCN(C(=O)[C@H](CCC(=O)O)NC(=O)c2cc(-c3cn[nH]c3)nc(-c3ccccc3)n2)CC1 | Not Active |

tested on: not listed separately; experiment: Solubility in basic pH; format: physicochemical; details: not given; call rule not given here

| Structure (SMILES) | solubility |
| --- | --- |
| CCOC(=O)N1CCN(C(=O)[C@H](CCC(=O)O)NC(=O)c2cc(-c3ccsc3)nc(-c3ccccc3)n2)CC1 | soluble |
| CCOC(=O)N1CCN(C(=O)[C@H](CCC(=O)O)NC(=O)c2cc(NC(=O)C3CCCCC3)nc(-c3ccccc3)n2)CC1 | soluble |
| CCOC(=O)N1CCN(C(=O)[C@H](CCC(=O)O)NC(=O)c2cc(NS(=O)(=O)CC)nc(-c3ccccc3)n2)CC1 | soluble |
| CCOC(=O)N1CCN(C(=O)[C@H](CCC(=O)O)NC(=O)c2cc(-c3cn[nH]c3)nc(-c3ccccc3)n2)CC1 | soluble |

tested on: Liver microsome; experiment: Metabolic stability assay in rat liver microsomes assessed as parent drug disappearance at 1 uM after 20 mins by HPLC and mass spectrometry method; format: ADME; details: not given

| Structure (SMILES) | Stability |
| --- | --- |
| CCOC(=O)N1CCN(C(=O)[C@H](CCC(=O)O)NC(=O)c2cc(-c3ccsc3)nc(-c3ccccc3)n2)CC1 | Stable |
| CCOC(=O)N1CCN(C(=O)[C@H](CCC(=O)O)NC(=O)c2cc(NC(=O)C3CCCCC3)nc(-c3ccccc3)n2)CC1 | Stable |
| CCOC(=O)N1CCN(C(=O)[C@H](CCC(=O)O)NC(=O)c2cc(NS(=O)(=O)CC)nc(-c3ccccc3)n2)CC1 | Stable |
| CCOC(=O)N1CCN(C(=O)[C@H](CCC(=O)O)NC(=O)c2cc(-c3cn[nH]c3)nc(-c3ccccc3)n2)CC1 | Stable |

tested on: Liver microsome; experiment: Metabolic stability assay in human liver microsomes assessed as parent drug disappearance at 1 uM after 20 mins by HPLC and mass spectrometry method; format: ADME; details: not given

| Structure (SMILES) | Stability |
| --- | --- |
| CCOC(=O)N1CCN(C(=O)[C@H](CCC(=O)O)NC(=O)c2cc(-c3ccsc3)nc(-c3ccccc3)n2)CC1 | Stable |
| CCOC(=O)N1CCN(C(=O)[C@H](CCC(=O)O)NC(=O)c2cc(NC(=O)C3CCCCC3)nc(-c3ccccc3)n2)CC1 | Stable |
| CCOC(=O)N1CCN(C(=O)[C@H](CCC(=O)O)NC(=O)c2cc(NS(=O)(=O)CC)nc(-c3ccccc3)n2)CC1 | Stable |
| CCOC(=O)N1CCN(C(=O)[C@H](CCC(=O)O)NC(=O)c2cc(-c3cn[nH]c3)nc(-c3ccccc3)n2)CC1 | Stable |

tested on: not listed separately; experiment: Solubility in neutral pH; format: physicochemical; details: not given

| Structure (SMILES) | solubility |
| --- | --- |
| CCOC(=O)N1CCN(C(=O)[C@H](CCC(=O)O)NC(=O)c2cc(-c3ccsc3)nc(-c3ccccc3)n2)CC1 | soluble |
| CCOC(=O)N1CCN(C(=O)[C@H](CCC(=O)O)NC(=O)c2cc(NC(=O)C3CCCCC3)nc(-c3ccccc3)n2)CC1 | soluble |
| CCOC(=O)N1CCN(C(=O)[C@H](CCC(=O)O)NC(=O)c2cc(NS(=O)(=O)CC)nc(-c3ccccc3)n2)CC1 | soluble |
| CCOC(=O)N1CCN(C(=O)[C@H](CCC(=O)O)NC(=O)c2cc(-c3cn[nH]c3)nc(-c3ccccc3)n2)CC1 | soluble |

tested on: Platelet; experiment: Inhibition of ADP-induced platelet aggregation in human platelet rich plasma assessed as remaining activity at 500 nM by in-vitro light transmission aggregometry assay; format: functional; details: not given
Method in brief: (§1)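 Light transmission aggregometry in human platelet-rich plasma; compound incubated, aggregation triggered with 3 µM ADP; remaining activity (RA) recorded at a single compound level (1000, 500 or 100 nM).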

| Structure (SMILES) | Activity |
| --- | --- |
| CCOC(=O)N1CCN(C(=O)[C@H](CCC(=O)O)NC(=O)c2cc(-c3ccsc3)nc(-c3ccccc3)n2)CC1 | >60% |
| CCOC(=O)N1CCN(C(=O)[C@H](CCC(=O)O)NC(=O)c2cc(NC(=O)C3CCCCC3)nc(-c3ccccc3)n2)CC1 | >60% |
| CCOC(=O)N1CCN(C(=O)[C@H](CCC(=O)O)NC(=O)c2cc(NS(=O)(=O)CC)nc(-c3ccccc3)n2)CC1 | >60% |
| CCOC(=O)N1CCN(C(=O)[C@H](CCC(=O)O)NC(=O)c2cc(-c3cn[nH]c3)nc(-c3ccccc3)n2)CC1 | >60% |

target: Cytochrome P450 2C9 (Homo sapiens, UniProt P11712); experiment: Inhibition of CYP2C9 in human liver microsomes assessed as reduction in diclofenac 4'-hydroxylation; format: ADME; details: not given
Sequence (P11712 whole entry): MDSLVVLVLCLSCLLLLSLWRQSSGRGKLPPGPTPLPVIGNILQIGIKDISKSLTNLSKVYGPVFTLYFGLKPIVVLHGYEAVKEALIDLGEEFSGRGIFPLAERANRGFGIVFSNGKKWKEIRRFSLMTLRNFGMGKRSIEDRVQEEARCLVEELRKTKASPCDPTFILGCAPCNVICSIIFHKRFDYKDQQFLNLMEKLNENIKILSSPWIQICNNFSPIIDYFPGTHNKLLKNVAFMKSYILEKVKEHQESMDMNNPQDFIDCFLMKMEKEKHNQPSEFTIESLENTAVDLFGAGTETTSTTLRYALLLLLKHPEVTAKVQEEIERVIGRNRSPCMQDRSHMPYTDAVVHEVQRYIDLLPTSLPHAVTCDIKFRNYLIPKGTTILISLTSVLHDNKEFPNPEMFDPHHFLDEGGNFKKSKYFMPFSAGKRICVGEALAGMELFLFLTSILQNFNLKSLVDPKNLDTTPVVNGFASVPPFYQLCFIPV

| Structure (SMILES) | inhibition (INH) |
| --- | --- |
| CCOC(=O)N1CCN(C(=O)[C@H](CCC(=O)O)NC(=O)c2cc(-c3ccsc3)nc(-c3ccccc3)n2)CC1 | Not Active |
| CCOC(=O)N1CCN(C(=O)[C@H](CCC(=O)O)NC(=O)c2cc(NC(=O)C3CCCCC3)nc(-c3ccccc3)n2)CC1 | Not Active |
| CCOC(=O)N1CCN(C(=O)[C@H](CCC(=O)O)NC(=O)c2cc(NS(=O)(=O)CC)nc(-c3ccccc3)n2)CC1 | Not Active |
| CCOC(=O)N1CCN(C(=O)[C@H](CCC(=O)O)NC(=O)c2cc(-c3cn[nH]c3)nc(-c3ccccc3)n2)CC1 | Not Active |

target: Voltage-gated inwardly rectifying potassium channel KCNH2 (Homo sapiens, UniProt Q12809); experiment: Inhibition of human ERG expressed in HEK cells by patch-clamp assay; format: cell-based; details: hek293
Sequence (Q12809 whole entry): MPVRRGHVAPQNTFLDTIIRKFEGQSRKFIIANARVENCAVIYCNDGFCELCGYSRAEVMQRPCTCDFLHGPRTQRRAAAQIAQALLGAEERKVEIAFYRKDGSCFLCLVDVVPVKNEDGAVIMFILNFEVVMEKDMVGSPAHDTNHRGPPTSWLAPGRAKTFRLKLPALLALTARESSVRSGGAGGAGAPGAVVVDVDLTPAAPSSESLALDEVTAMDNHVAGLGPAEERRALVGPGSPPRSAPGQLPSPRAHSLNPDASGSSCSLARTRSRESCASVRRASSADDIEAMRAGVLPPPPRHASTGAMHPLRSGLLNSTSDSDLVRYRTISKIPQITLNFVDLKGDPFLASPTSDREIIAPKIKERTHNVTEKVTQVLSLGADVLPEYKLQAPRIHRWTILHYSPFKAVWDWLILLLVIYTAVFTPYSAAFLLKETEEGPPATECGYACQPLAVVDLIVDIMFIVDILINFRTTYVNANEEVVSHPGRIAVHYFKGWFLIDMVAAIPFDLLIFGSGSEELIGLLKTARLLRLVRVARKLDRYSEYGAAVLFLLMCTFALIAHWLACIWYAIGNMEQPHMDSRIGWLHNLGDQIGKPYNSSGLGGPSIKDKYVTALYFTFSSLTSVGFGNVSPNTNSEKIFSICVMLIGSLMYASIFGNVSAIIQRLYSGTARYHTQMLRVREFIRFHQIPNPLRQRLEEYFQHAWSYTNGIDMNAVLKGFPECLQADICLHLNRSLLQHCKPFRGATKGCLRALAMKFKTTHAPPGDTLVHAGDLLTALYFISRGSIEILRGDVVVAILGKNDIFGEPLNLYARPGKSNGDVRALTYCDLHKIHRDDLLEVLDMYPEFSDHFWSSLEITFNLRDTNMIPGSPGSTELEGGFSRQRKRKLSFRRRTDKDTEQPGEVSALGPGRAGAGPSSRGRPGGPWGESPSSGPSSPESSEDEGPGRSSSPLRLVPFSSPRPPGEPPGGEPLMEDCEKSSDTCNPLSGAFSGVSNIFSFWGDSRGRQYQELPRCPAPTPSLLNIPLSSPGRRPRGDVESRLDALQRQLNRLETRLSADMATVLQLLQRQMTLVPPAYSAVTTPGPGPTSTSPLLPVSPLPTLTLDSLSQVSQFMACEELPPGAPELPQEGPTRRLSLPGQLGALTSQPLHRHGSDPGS

| Structure (SMILES) | inhibition (INH) |
| --- | --- |
| CCOC(=O)N1CCN(C(=O)[C@H](CCC(=O)O)NC(=O)c2cc(-c3ccsc3)nc(-c3ccccc3)n2)CC1 | Not Active |
| CCOC(=O)N1CCN(C(=O)[C@H](CCC(=O)O)NC(=O)c2cc(NC(=O)C3CCCCC3)nc(-c3ccccc3)n2)CC1 | Not Active |
| CCOC(=O)N1CCN(C(=O)[C@H](CCC(=O)O)NC(=O)c2cc(NS(=O)(=O)CC)nc(-c3ccccc3)n2)CC1 | Not Active |
| CCOC(=O)N1CCN(C(=O)[C@H](CCC(=O)O)NC(=O)c2cc(-c3cn[nH]c3)nc(-c3ccccc3)n2)CC1 | Not Active |

target: Cytochrome P450 2D6 (Homo sapiens, UniProt P10635); experiment: Inhibition of CYP2D6 in human liver microsomes assessed as reduction in dextromethorphan-O demethylation; format: ADME; details: not given
Sequence (P10635 whole entry): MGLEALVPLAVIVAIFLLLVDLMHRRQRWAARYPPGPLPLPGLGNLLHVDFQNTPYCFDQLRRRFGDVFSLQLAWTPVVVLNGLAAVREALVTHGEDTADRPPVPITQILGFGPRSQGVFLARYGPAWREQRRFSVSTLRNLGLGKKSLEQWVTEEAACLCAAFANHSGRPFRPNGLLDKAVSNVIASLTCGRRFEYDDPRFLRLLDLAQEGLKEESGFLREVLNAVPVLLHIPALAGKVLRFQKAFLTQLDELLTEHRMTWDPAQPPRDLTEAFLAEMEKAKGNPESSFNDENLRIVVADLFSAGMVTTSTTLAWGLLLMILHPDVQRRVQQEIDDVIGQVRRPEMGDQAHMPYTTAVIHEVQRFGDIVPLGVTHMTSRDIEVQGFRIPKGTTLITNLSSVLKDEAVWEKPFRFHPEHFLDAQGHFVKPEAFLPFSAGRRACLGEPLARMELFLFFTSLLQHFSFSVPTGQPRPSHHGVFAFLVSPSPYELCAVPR

| Structure (SMILES) | inhibition (INH) |
| --- | --- |
| CCOC(=O)N1CCN(C(=O)[C@H](CCC(=O)O)NC(=O)c2cc(-c3ccsc3)nc(-c3ccccc3)n2)CC1 | Not Active |
| CCOC(=O)N1CCN(C(=O)[C@H](CCC(=O)O)NC(=O)c2cc(NC(=O)C3CCCCC3)nc(-c3ccccc3)n2)CC1 | Not Active |
| CCOC(=O)N1CCN(C(=O)[C@H](CCC(=O)O)NC(=O)c2cc(NS(=O)(=O)CC)nc(-c3ccccc3)n2)CC1 | Not Active |
| CCOC(=O)N1CCN(C(=O)[C@H](CCC(=O)O)NC(=O)c2cc(-c3cn[nH]c3)nc(-c3ccccc3)n2)CC1 | Not Active |

tested on: Platelet; experiment: Inhibition of ADP-induced platelet aggregation in human platelet rich plasma assessed as remaining activity at 1000 nM by in-vitro light transmission aggregometry assay; format: functional; details: not given; method in brief: as §1

| Structure (SMILES) | Activity |
| --- | --- |
| CCOC(=O)N1CCN(C(=O)[C@H](CCC(=O)O)NC(=O)c2cc(-c3ccsc3)nc(-c3ccccc3)n2)CC1 | >30% |
| CCOC(=O)N1CCN(C(=O)[C@H](CCC(=O)O)NC(=O)c2cc(NC(=O)C3CCCCC3)nc(-c3ccccc3)n2)CC1 | >30% |
| CCOC(=O)N1CCN(C(=O)[C@H](CCC(=O)O)NC(=O)c2cc(NS(=O)(=O)CC)nc(-c3ccccc3)n2)CC1 | >30% |
| CCOC(=O)N1CCN(C(=O)[C@H](CCC(=O)O)NC(=O)c2cc(-c3cn[nH]c3)nc(-c3ccccc3)n2)CC1 | >30% |

— ChEMBL document CHEMBL3351863, “Optimization of 2-phenyl-pyrimidine-4-carboxamides towards potent, orally bioavailable and selective P2Y(12) antagonists for inhibition of platelet aggregation” (Bioorg Med Chem Lett, 2014)
